Data reported in ChEMBL document CHEMBL1152630, “Synthesis and evaluation of benzo[b]thiophene derivatives as inhibitors of alkaline phosphatases” (Bioorg Med Chem, 2009).
Counter-ions that a name gives are not always drawn.

Tests used:
[1] = target: Intestinal-type alkaline phosphatase (Bos taurus) (UniProt P19111); test: Inhibition of bovine intestinal alkaline phosphatase assessed as residual enzyme activity at 0.1 mM in presence of 1% DMSO at pH 10.4 at 37 degC relative to untreated control
Chain of Intestinal-type alkaline phosphatase (Bos taurus) (P19111 20-506 limits assumed): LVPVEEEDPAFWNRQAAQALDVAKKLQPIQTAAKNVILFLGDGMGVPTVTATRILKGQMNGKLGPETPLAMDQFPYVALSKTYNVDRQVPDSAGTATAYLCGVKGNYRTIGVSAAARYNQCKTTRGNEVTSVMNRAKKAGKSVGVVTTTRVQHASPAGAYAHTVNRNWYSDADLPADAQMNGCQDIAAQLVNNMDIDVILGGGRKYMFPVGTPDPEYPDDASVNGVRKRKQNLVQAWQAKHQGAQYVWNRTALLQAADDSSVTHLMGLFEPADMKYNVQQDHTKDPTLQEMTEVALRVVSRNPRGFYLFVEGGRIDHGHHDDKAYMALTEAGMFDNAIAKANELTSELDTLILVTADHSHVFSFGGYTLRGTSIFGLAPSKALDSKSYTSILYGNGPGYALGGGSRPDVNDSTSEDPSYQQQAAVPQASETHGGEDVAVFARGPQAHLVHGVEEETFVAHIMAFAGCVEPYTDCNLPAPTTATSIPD
Procedure, shortened: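 Screening in 25 mM piperazine, 25 mM glycylglycine, 5 mM MgCl2, 5 µM ZnCl2, pH 10.4, 37 °C. BIAP (0.1–0.3 µg/mL) preincubated 10 min with 0.1 mM compound (final DMSO 1% v/v), no substrate. Reaction started with 0.05 mM pNPP; read at 420 nm (ε 18.6 cm⁻¹ mM⁻¹). Activity given relative to inhibitor-free control; sample-to-sample error 5%.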

[2] = Inhibition of porcine kidney tissue non-specific alkaline phosphatase at pH 7.8 at 37 degC; design: species or system Sus scrofa
[3] = species: Sus scrofa; test: Inhibition of porcine kidney tissue non-specific alkaline phosphatase assessed as residual enzyme activity at 0.4 mM in presence of 4% DMSO at pH 10.4 at 37 degC relative to untreated control
[4] = species: Sus scrofa; test: Inhibition of porcine kidney tissue non-specific alkaline phosphatase assessed as residual enzyme activity at 0.4 mM in presence of 1% DMSO at pH 10.4 at 37 degC relative to untreated control

SMILES	Activity [1] [%]	Ki [2] [µM]	Activity [3] [%]	Activity [4] [%]
c1ccc2c(C3CN4CCSC4=N3)csc2c1 (stereo not drawn)	100	135	19	
COc1cc(Oc2csc3ccccc23)cc(OC)c1OC	129		101	
FC(F)c1c(-c2cccnc2)sc2ccccc12	103			79
N#Cc1ccccc1-c1sc2ccccc2c1Oc1ccc(F)cc1	66		85	
CN1CCN(c2c[s+]([O-])c3ccccc23)CC1 (stereo not drawn)	102		95	
COc1cccc(C(=O)c2c(-c3ccc(OC)cc3[N+](=O)[O-])sc3ccccc23)c1	116		100	
COc1csc2ccccc12	90		93	
COc1c(-c2ccccn2)sc2ccccc12	99		90	
O=[N+]([O-])c1cc(Cl)ccc1-c1cc2ccccc2s1	107		93	
O=Cc1csc2ccccc12	120		85	
c1ccc(Oc2csc3ccccc23)cc1	104		89	
COc1ccc(Oc2c(-c3ccccc3C#N)sc3ccccc23)c(OC)c1OC	121		106	
CN(C)c1ccc(-c2sc3ccccc3c2C#N)cc1	82		83	
COc1ccc(-c2sc3ccccc3c2C=O)cc1	37		99	
O=[N+]([O-])c1ccccc1-c1sc2ccccc2c1-c1ccccc1[N+](=O)[O-]	108		88	
O=[N+]([O-])c1ccccc1-c1cc2ccccc2s1	121		86	
O=Cc1c(-c2ccccc2Cl)sc2ccccc12	63		97	
NCc1ccc(Oc2csc3ccccc23)cc1	105		83	
N#Cc1ccccc1-c1sc2ccccc2c1Oc1ccc(Cl)cc1	101		79	
O=Cc1c(-c2ccc(C(F)(F)F)cc2)sc2ccccc12	30		80	
[O-][s+]1cc(N2CCCCC2)c2ccccc21 (stereo not drawn)	110		101	
c1ccc(-c2sc3ccccc3c2N2CCCCC2)cc1	99		81	
FC(F)c1c(-c2ccccc2)sc2ccccc12	94		90	
Ic1cc2ccccc2s1	41		54	

SMILES	Activity [1] [%]	Ki [2] [µM]	Activity [3] [%]	Activity [4] [%]
Fc1ccc(Oc2csc3ccccc23)cc1	104		78	
NCc1c(-c2ccccc2)sc2ccccc12	148		76	
c1ccc2c(N3CCCCC3)csc2c1	92		80	
CN1CCN(c2csc3ccccc23)CC1	107		97	
NCc1c(-c2cccnc2)sc2ccccc12	105		111	
COc1ccc(-c2sc3ccccc3c2Oc2ccccc2)cc1	105		94	
O=Cc1c(-c2ccccc2)sc2ccccc12	41		77	
O=Cc1c(-c2cccnc2)sc2ccccc12	119		93	
COc1ccc(Oc2c[s+]([O-])c3ccccc23)cc1 (stereo not drawn)	107		100	
C1=CN2CC(c3csc4ccccc34)N=C2S1 (stereo not drawn)	99	85	11	
N#Cc1ccccc1-c1sc2ccccc2c1Oc1ccccc1	110		91	
COc1ccc(Oc2c(-c3ccccc3C#N)sc3ccccc23)cc1	106		98	
Clc1ccc(Oc2csc3ccccc23)cc1	107		94	
O=Cc1c(-c2cccc(Cl)c2)sc2ccccc12	62		95	
N#Cc1ccc(Oc2csc3ccccc23)cc1	87		85	
COc1c(-c2cccnc2)sc2ccccc12	112		44	
N#Cc1ccc(Oc2c(-c3ccccc3C#N)sc3ccccc23)cc1	82		97	
COc1ccc(C(=O)c2c(-c3ccc(OC)cc3)sc3ccccc23)cc1	70		108	
N#Cc1ccc(-c2sc3ccccc3c2C=O)cc1	92		105	
COc1ccc(-c2sc3ccccc3c2C(=O)c2ccccc2)c([N+](=O)[O-])c1	114		97	
c1ccc2c(N3CCOCC3)csc2c1	108		99	
c1ccc([C@H]2CN3CCSC3=N2)cc1 [LEVAMISOLE HYDROCHLORIDE]	99	93	10	
N#Cc1ccccc1-c1sc2ccccc2c1N1CCCCC1	99		100	
COc1c(-c2ccccc2C#N)sc2ccccc12	57		79	

SMILES	Activity [1] [%]	Ki [2] [µM]	Activity [3] [%]	Activity [4] [%]
N#Cc1ccccc1-c1c(OCC(F)(F)F)sc2ccccc12	101		87	
COc1ccc(-c2cc3ccccc3s2)c([N+](=O)[O-])c1	99		96	
[O-][s+]1cc(Oc2ccccc2)c2ccccc21 (stereo not drawn)	102		104	
N#Cc1ccc(Oc2c[s+]([O-])c3ccccc23)cc1 (stereo not drawn)	106		67	
COc1ccc(-c2sc3ccccc3c2C(=O)c2cc(OC)c(O)c(OC)c2)c([N+](=O)[O-])c1	125		95	
COc1c(-c2ccccc2)sc2ccccc12	80		87	
c1ccc(Oc2c(-c3ccccc3)sc3ccccc23)cc1	104		91	
N#Cc1ccccc1-c1sc2ccccc2c1C(=O)c1ccccc1	91		92	
COc1cc(-c2sc3ccccc3c2C#N)cc(OC)c1OC	88		91	
Nc1ccccc1-c1cc2ccccc2s1	93		70	
[O-][s+]1cc(Oc2ccc(F)cc2)c2ccccc21 (stereo not drawn)	109		79	
COc1ccc(-c2sc3ccccc3c2C(=O)c2ccccc2OC)c([N+](=O)[O-])c1	117		111	
COc1cccc(C(=O)c2c(-c3ccccc3[N+](=O)[O-])sc3ccccc23)c1	98		96	
O=C(c1ccccc1)c1csc2ccccc12	43		80	
Cc1ccc(-c2cc3ccccc3s2)c(N)c1	107		93	
[O-][s+]1cc(Br)c2ccccc21 (stereo not drawn)	105		100	
N#Cc1csc2ccccc12	92		92	
COc1ccccc1C(=O)c1c(-c2ccccc2[N+](=O)[O-])sc2ccccc12	92		98	
N#Cc1ccccc1-c1sc2ccccc2c1C=O	110		79	
O=Cc1c(-c2ccccc2[N+](=O)[O-])sc2ccccc12	116		78	
COc1ccc(C(=O)c2c(-c3ccc(OC)cc3[N+](=O)[O-])sc3ccccc23)cc1	95		100	
COc1ccc(C(=O)c2csc3ccccc23)cc1	40		96	
